# Laboratory results from paper PMC7993274 (Clinical and Translational Science, 2020).
# Key:
# [1] = background statement, no reference given; cited from earlier work
# OATP1B3 = settings: cited from earlier work
# MRP3 = settings: cited from earlier work
# [2] = system: CYP1A2, CYP2D6, and CYP3A; settings: cited from earlier work
# [3] = Treatment-emergent adverse events, MAD period and b.i.d. cohort; format: in vivo, human
# Outline: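 Double-blind, placebo-controlled study in healthy men and nonchildbearing women aged 18–55 y. The SAD period gave one fasted oral dose; the MAD period gave fed dosing q.d. for 10 days, plus a separate b.i.d. cohort. TEAEs, serious AEs and discontinuation AEs were monitored ≥28 days after the last dose. Vital signs, physical exam, 12-lead ECG, hematology, clinical chemistry and urinalysis were also recorded. Data summarized descriptively.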
# Impact of food on PK = format: in vivo, human; design: Cmax adjusted geometric mean (90% CI) for fed vs. fasted / AUC24 adjusted geometric mean for fed vs. fasted (90% CI): unit not given beside the values; settings: for increase in AUC24 with a meal / increase in Cmax with a meal: fed vs fasted
# MRP2 = settings: cited from earlier work
# [4] = MAD Japanese cohort 400 mg q.d. (n = 5)
# [5] = b.i.d. cohort 200 mg b.i.d. (n = 7)
structure (smiles),measurement,setting,value
Cn1cc(-c2cn3nccc3c(-c3cnn([C@]4(CC#N)C[C@@H](C#N)C4)c3)n2)cn1 [PF‐06826647],pKa,[1],< 1.7
same,inhibition of transporter protein OATP1B3,OATP1B3,minimal inhibition
same,inhibition of transporter protein MRP3,MRP3,minimal inhibition
same,major human clearance pathway,[2],"cytochrome P450 (CYP)‐mediated (via CYP1A2, CYP2D6, and CYP3A) metabolism"
same,AEs,[3]; MAD 30 mg q.d. (n = 6),2 n
same,AEs leading to permanent discontinuation of study drug,[3]; MAD 30 mg q.d. (n = 6),0 n
same,AEs leading to study drug dose reduction or interruption,[3]; MAD 30 mg q.d. (n = 6),0 n
same,Participants with AE,[3]; MAD 30 mg q.d. (n = 6),2 (33.3) n (%)
same,Participants with TEAEs: Alanine aminotransferase increased,[3]; MAD 30 mg q.d. (n = 6),0 n (%)
same,Participants with TEAEs: Blood creatinine increased,[3]; MAD 30 mg q.d. (n = 6),0 n (%)
same,Participants with TEAEs: Constipation,[3]; MAD 30 mg q.d. (n = 6),1 (16.7) n (%)
same,Participants with TEAEs: Dysuria,[3]; MAD 30 mg q.d. (n = 6),0 n (%)
same,Participants with TEAEs: Gastrointestinal disorders (SOC),[3]; MAD 30 mg q.d. (n = 6),2 (33.3) n (%)
same,Participants with TEAEs: Headache,[3]; MAD 30 mg q.d. (n = 6),0 n (%)
same,Participants with TEAEs: Investigations (SOC),[3]; MAD 30 mg q.d. (n = 6),0 n (%)
same,Participants with TEAEs: Nausea,[3]; MAD 30 mg q.d. (n = 6),1 (16.7) n (%)
same,Participants with TEAEs: Nervous system disorders (SOC),[3]; MAD 30 mg q.d. (n = 6),0 n (%)
same,Participants with TEAEs: Renal and urinary disorders (SOC),[3]; MAD 30 mg q.d. (n = 6),0 n (%)
same,SAEs,[3]; MAD 30 mg q.d. (n = 6),0 n
same,Severe AEs,[3]; MAD 30 mg q.d. (n = 6),0 n
same,AEs,[3]; MAD 100 mg q.d. (n = 6),1 n
same,AEs leading to permanent discontinuation of study drug,[3]; MAD 100 mg q.d. (n = 6),0 n
same,AEs leading to study drug dose reduction or interruption,[3]; MAD 100 mg q.d. (n = 6),0 n
same,Participants with AE,[3]; MAD 100 mg q.d. (n = 6),1 (16.7) n (%)
same,Participants with TEAEs: Alanine aminotransferase increased,[3]; MAD 100 mg q.d. (n = 6),0 n (%)
same,Participants with TEAEs: Blood creatinine increased,[3]; MAD 100 mg q.d. (n = 6),1 (16.7) n (%)
same,Participants with TEAEs: Constipation,[3]; MAD 100 mg q.d. (n = 6),0 n (%)
same,Participants with TEAEs: Dysuria,[3]; MAD 100 mg q.d. (n = 6),0 n (%)
same,Participants with TEAEs: Gastrointestinal disorders (SOC),[3]; MAD 100 mg q.d. (n = 6),0 n (%)
same,Participants with TEAEs: Headache,[3]; MAD 100 mg q.d. (n = 6),0 n (%)
same,Participants with TEAEs: Investigations (SOC),[3]; MAD 100 mg q.d. (n = 6),1 (16.7) n (%)
same,Participants with TEAEs: Nausea,[3]; MAD 100 mg q.d. (n = 6),0 n (%)
same,Participants with TEAEs: Nervous system disorders (SOC),[3]; MAD 100 mg q.d. (n = 6),0 n (%)
same,Participants with TEAEs: Renal and urinary disorders (SOC),[3]; MAD 100 mg q.d. (n = 6),0 n (%)
same,SAEs,[3]; MAD 100 mg q.d. (n = 6),0 n
same,Severe AEs,[3]; MAD 100 mg q.d. (n = 6),0 n
same,AEs,[3]; MAD 400 mg q.d. (n = 6),1 n
same,AEs leading to permanent discontinuation of study drug,[3]; MAD 400 mg q.d. (n = 6),0 n
same,AEs leading to study drug dose reduction or interruption,[3]; MAD 400 mg q.d. (n = 6),0 n
same,Participants with AE,[3]; MAD 400 mg q.d. (n = 6),1 (16.7) n (%)
same,Participants with TEAEs: Alanine aminotransferase increased,[3]; MAD 400 mg q.d. (n = 6),0 n (%)
same,Participants with TEAEs: Blood creatinine increased,[3]; MAD 400 mg q.d. (n = 6),1 (16.7) n (%)
same,Participants with TEAEs: Constipation,[3]; MAD 400 mg q.d. (n = 6),0 n (%)
same,Participants with TEAEs: Dysuria,[3]; MAD 400 mg q.d. (n = 6),0 n (%)
same,Participants with TEAEs: Gastrointestinal disorders (SOC),[3]; MAD 400 mg q.d. (n = 6),0 n (%)
same,Participants with TEAEs: Headache,[3]; MAD 400 mg q.d. (n = 6),0 n (%)
same,Participants with TEAEs: Investigations (SOC),[3]; MAD 400 mg q.d. (n = 6),1 (16.7) n (%)
same,Participants with TEAEs: Nausea,[3]; MAD 400 mg q.d. (n = 6),0 n (%)
same,Participants with TEAEs: Nervous system disorders (SOC),[3]; MAD 400 mg q.d. (n = 6),0 n (%)
same,Participants with TEAEs: Renal and urinary disorders (SOC),[3]; MAD 400 mg q.d. (n = 6),0 n (%)
same,SAEs,[3]; MAD 400 mg q.d. (n = 6),0 n
same,Severe AEs,[3]; MAD 400 mg q.d. (n = 6),0 n
same,AEs,"[3]; MAD 1,200 mg q.d. (n = 5)",1 n
same,AEs leading to permanent discontinuation of study drug,"[3]; MAD 1,200 mg q.d. (n = 5)",0 n
same,AEs leading to study drug dose reduction or interruption,"[3]; MAD 1,200 mg q.d. (n = 5)",0 n
same,Participants with AE,"[3]; MAD 1,200 mg q.d. (n = 5)",1 (20.0) n (%)
same,Participants with TEAEs: Alanine aminotransferase increased,"[3]; MAD 1,200 mg q.d. (n = 5)",0 n (%)
same,Participants with TEAEs: Blood creatinine increased,"[3]; MAD 1,200 mg q.d. (n = 5)",1 (20.0) n (%)
same,Participants with TEAEs: Constipation,"[3]; MAD 1,200 mg q.d. (n = 5)",0 n (%)
same,Participants with TEAEs: Dysuria,"[3]; MAD 1,200 mg q.d. (n = 5)",0 n (%)
same,Participants with TEAEs: Headache,"[3]; MAD 1,200 mg q.d. (n = 5)",0 n (%)
same,Participants with TEAEs: Investigations (SOC),"[3]; MAD 1,200 mg q.d. (n = 5)",1 (20.0) n (%)
same,Participants with TEAEs: Nausea,"[3]; MAD 1,200 mg q.d. (n = 5)",0 n (%)
same,Participants with TEAEs: Nervous system disorders (SOC),"[3]; MAD 1,200 mg q.d. (n = 5)",0 n (%)
same,Participants with TEAEs: Renal and urinary disorders (SOC),"[3]; MAD 1,200 mg q.d. (n = 5)",0 n (%)
same,SAEs,"[3]; MAD 1,200 mg q.d. (n = 5)",0 n
same,Severe AEs,"[3]; MAD 1,200 mg q.d. (n = 5)",0 n
same,AEs,[3]; [4],2 n
same,AEs leading to permanent discontinuation of study drug,[3]; [4],0 n
same,AEs leading to study drug dose reduction or interruption,[3]; [4],0 n
same,Participants with AE,[3]; [4],1 (20.0) n (%)
same,Participants with TEAEs: Alanine aminotransferase increased,[3]; [4],1 (20.0) n (%)
same,Participants with TEAEs: Blood creatinine increased,[3]; [4],0 n (%)
same,Participants with TEAEs: Constipation,[3]; [4],0 n (%)
same,Participants with TEAEs: Dysuria,[3]; [4],0 n (%)
same,Participants with TEAEs: Gastrointestinal disorders (SOC),[3]; [4],0 n (%)
same,Participants with TEAEs: Headache,[3]; [4],1 (20.0) n (%)
same,Participants with TEAEs: Investigations (SOC),[3]; [4],1 (20.0) n (%)
same,Participants with TEAEs: Nausea,[3]; [4],0 n (%)
same,Participants with TEAEs: Nervous system disorders (SOC),[3]; [4],1 (20.0) n (%)
same,Participants with TEAEs: Renal and urinary disorders (SOC),[3]; [4],0 n (%)
same,SAEs,[3]; [4],0 n
same,Severe AEs,[3]; [4],0 n
same,AEs,[3]; [5],3 n
same,AEs leading to permanent discontinuation of study drug,[3]; [5],0 n
same,AEs leading to study drug dose reduction or interruption,[3]; [5],0 n
same,Participants with AE,[3]; [5],3 (42.9) n (%)
same,Participants with TEAEs: Alanine aminotransferase increased,[3]; [5],0 n (%)
same,Participants with TEAEs: Blood creatinine increased,[3]; [5],3 (42.9) n (%)
same,Participants with TEAEs: Constipation,[3]; [5],0 n (%)
same,Participants with TEAEs: Dysuria,[3]; [5],0 n (%)
same,Participants with TEAEs: Gastrointestinal disorders (SOC),[3]; [5],0 n (%)
same,Participants with TEAEs: Headache,[3]; [5],0 n (%)
same,Participants with TEAEs: Investigations (SOC),[3]; [5],3 (42.9) n (%)
same,Participants with TEAEs: Nausea,[3]; [5],0 n (%)
same,Participants with TEAEs: Nervous system disorders (SOC),[3]; [5],0 n (%)
same,Participants with TEAEs: Renal and urinary disorders (SOC),[3]; [5],0 n (%)
same,SAEs,[3]; [5],0 n
same,Severe AEs,[3]; [5],0 n
same,AUC24 adjusted geometric mean for fed vs. fasted (90% CI),Impact of food on PK; 30 mg,122.0 (78.7–189.2)
same,Cmax adjusted geometric mean (90% CI) for fed vs. fasted,Impact of food on PK; 30 mg,107.2 (74.2–154.8)
same,increase in AUC24 with a meal,Impact of food on PK; 30 mg,22%
same,increase in Cmax with a meal,Impact of food on PK; 30 mg,7%
same,AUC24 adjusted geometric mean for fed vs. fasted (90% CI),Impact of food on PK; 100 mg,155.7 (99.1–244.6)
same,Cmax adjusted geometric mean (90% CI) for fed vs. fasted,Impact of food on PK; 100 mg,160.2 (109.7–234.0)
same,increase in AUC24 with a meal,Impact of food on PK; 100 mg,56%
same,increase in Cmax with a meal,Impact of food on PK; 100 mg,60%
same,AUC24 adjusted geometric mean for fed vs. fasted (90% CI),Impact of food on PK; 400 mg,175.6 (113.3–272.3)
same,Cmax adjusted geometric mean (90% CI) for fed vs. fasted,Impact of food on PK; 400 mg,144.8 (100.2–209.1)
same,increase in AUC24 with a meal,Impact of food on PK; 400 mg,76%
same,increase in Cmax with a meal,Impact of food on PK; 400 mg,45%
same,median Tmax with food,"Impact of food on PK; fed, day 1 MAD, doses of 30–400 mg",3.0 to 4.0 h
same,inhibition of transporter protein MRP2,MRP2,minimal inhibition
